Among the data in ChEMBL document CHEMBL4422684, “Identification of novel lysine demethylase 5-selective inhibitors by inhibitor-based fragment merging strategy” (Bioorg Med Chem, 2019) are inhibition and IC50 values, retold here.

The structures appear in SMILES notation. Active and inactive are the calls of the source. The calls are words filed in the database; no cut-off is given here. Where only a bound is given, the exact number is not on record here.

Assay [1] has as its target Lysine-specific demethylase 5A (Homo sapiens, UniProt P29375). The experiment in a line: Inhibition of human C-terminal FLAG-tagged KDM5A (1 to 1090 residues) expressed in baculovirus infected Sf9 insect cells at 25 uM using H3(1-21)K4(Me3)-GGK(Biotin)/2-OG as substrate measured after 1 hr by Alphalisa assay relative to control. The essentials:
(§1)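 AlphaLISA demethylase assay in 50 mM HEPES pH 7.5, 0.1% BSA, 0.01% Tween 20 with DMSO. Enzyme and inhibitor combined, then peptide plus 2-OG (50 µM), Fe(II) (5 µM) and ascorbate (100 µM) in the added mix; 1 h at room temperature with shaking.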

In assay [2] the target is T1, Lysine-specific demethylase 4A (Homo sapiens) (UniProt O75164).
T1 sequence (whole entry): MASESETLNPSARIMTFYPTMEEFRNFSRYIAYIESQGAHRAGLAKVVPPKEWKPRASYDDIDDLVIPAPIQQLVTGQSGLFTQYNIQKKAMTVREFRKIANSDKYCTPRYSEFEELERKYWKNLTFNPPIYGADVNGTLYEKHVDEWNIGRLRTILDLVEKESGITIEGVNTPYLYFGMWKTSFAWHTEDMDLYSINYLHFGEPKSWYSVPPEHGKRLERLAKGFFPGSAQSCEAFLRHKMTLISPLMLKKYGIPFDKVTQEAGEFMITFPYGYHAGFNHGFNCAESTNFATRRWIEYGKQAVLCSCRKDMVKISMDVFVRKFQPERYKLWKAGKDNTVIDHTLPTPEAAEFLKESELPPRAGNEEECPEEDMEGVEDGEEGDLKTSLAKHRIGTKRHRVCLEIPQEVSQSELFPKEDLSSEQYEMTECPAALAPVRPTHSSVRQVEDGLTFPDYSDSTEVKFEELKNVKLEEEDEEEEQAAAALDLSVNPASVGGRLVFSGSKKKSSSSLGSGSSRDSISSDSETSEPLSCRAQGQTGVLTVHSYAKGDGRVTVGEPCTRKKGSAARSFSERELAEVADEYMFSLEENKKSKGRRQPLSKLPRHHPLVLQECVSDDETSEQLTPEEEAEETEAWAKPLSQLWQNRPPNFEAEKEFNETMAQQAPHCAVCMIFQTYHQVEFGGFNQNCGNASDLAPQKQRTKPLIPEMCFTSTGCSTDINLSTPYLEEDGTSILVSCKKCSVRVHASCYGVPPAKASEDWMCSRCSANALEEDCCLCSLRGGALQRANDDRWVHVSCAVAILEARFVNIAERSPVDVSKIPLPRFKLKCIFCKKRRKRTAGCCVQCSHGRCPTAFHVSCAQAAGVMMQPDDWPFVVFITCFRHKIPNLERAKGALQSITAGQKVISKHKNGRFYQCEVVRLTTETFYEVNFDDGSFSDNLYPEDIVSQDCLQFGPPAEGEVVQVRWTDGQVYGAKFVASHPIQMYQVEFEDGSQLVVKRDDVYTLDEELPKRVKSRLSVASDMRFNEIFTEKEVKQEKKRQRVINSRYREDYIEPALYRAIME
The experiment in a line: Inhibition of human N-terminal His-tagged KDM4A (1 to 350 residues) expressed in Escherichia coli at 50 uM using H3(21-44)-K36(Me3)-GK(Biotin)/2-OG as substrate measured after 1 hr by Alphalisa assay relative to control. The essentials:
as §1

Assay [3] addresses T1, Lysine-specific demethylase 4A (Homo sapiens). The experiment in a line: Inhibition of human N-terminal His-tagged KDM4A (1 to 350 residues) expressed in Escherichia coli at 25 uM using H3(21-44)-K36(Me3)-GK(Biotin)/2-OG as substrate measured after 1 hr by Alphalisa assay relative to control. The essentials:
as §1

The target of assay [4] is Lysine-specific demethylase 6B (Homo sapiens, UniProt O15054). The experiment in a line: Inhibition of human C-terminal FLAG-tagged KDM6B (1043 to end residues) expressed in baculovirus infected Sf9 insect cells using H3(21-44)-K27(Me3)-GK(Biotin)/2-OG as substrate measured after 1 hr by Alphalisa assay. The essentials:
as §1

In assay [5] the target is Histone lysine demethylase PHF8 (Homo sapiens, UniProt Q9UPP1). The experiment in a line: Inhibition of human N-terminal FLAG-tagged KDM7B (2 to 525 residues) expressed in baculovirus infected Sf9 insect cells at 25 uM using H3(1-21)K9(Me2)-GGK(Biotin)/2-OG as substrate measured after 1 hr by Alphalisa assay relative to control. The gist of the method: as §1
Chain of Histone lysine demethylase PHF8 (Q9UPP1 whole entry, the tested form may be a part): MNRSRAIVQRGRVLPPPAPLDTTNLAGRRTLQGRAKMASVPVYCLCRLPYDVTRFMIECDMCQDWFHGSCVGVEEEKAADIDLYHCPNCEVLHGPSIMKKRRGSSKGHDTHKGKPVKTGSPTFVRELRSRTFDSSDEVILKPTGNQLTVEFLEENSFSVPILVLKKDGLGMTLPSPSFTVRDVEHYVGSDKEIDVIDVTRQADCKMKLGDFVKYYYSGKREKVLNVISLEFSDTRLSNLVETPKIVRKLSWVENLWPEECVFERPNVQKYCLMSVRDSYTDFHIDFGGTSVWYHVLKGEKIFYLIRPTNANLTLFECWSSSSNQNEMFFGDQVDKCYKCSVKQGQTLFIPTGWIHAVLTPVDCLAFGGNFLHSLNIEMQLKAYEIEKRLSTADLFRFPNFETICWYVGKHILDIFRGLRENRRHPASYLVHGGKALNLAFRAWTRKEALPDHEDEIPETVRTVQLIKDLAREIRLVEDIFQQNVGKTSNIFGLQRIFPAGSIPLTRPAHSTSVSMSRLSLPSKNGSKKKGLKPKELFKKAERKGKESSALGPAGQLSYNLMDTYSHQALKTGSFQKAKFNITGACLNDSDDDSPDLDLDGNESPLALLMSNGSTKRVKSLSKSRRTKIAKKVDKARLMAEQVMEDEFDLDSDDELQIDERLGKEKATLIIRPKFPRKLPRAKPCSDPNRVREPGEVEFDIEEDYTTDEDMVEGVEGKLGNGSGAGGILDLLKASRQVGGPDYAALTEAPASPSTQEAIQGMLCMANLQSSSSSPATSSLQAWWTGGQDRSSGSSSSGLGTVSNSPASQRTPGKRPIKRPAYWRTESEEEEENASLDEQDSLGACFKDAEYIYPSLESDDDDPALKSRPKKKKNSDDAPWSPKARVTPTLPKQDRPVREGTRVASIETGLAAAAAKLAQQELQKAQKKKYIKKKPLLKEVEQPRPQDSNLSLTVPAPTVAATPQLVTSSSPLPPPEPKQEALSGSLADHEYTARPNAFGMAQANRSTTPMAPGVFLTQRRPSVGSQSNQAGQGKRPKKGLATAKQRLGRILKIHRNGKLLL
The test system of assay [6] is A549. The experiment in a line: Inhibition of KDM4 in human A549 cells assessed as increase in H3K9me3 levels up to 25 uM after 48 hrs by Western blot analysis. The class given is cell-based. The essentials:
(§2)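 A549 cells (5 × 10^5 per 2 mL well, RPMI1640 with 10% heat-inactivated FBS) exposed 48 h to compounds at 1, 5 or 25 µM. SDS lysates normalised by BCA, separated on 5-20% SDS-PAGE, blotted to PVDF, blocked in 5% milk/TBS-T, probed for H3K4me3, H3K9me3, H3K27me3 and total H3, detected by HRP chemiluminescence.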

For assay [7], the system named is A549. The experiment in a line: Inhibition of KDM6 in human A549 cells assessed as increase in […] levels up to 25 uM after 48 hrs by Western blot analysis. The class given is cell-based. The essentials: as §2

Chain of Lysine-specific demethylase 6B (O15054 whole entry): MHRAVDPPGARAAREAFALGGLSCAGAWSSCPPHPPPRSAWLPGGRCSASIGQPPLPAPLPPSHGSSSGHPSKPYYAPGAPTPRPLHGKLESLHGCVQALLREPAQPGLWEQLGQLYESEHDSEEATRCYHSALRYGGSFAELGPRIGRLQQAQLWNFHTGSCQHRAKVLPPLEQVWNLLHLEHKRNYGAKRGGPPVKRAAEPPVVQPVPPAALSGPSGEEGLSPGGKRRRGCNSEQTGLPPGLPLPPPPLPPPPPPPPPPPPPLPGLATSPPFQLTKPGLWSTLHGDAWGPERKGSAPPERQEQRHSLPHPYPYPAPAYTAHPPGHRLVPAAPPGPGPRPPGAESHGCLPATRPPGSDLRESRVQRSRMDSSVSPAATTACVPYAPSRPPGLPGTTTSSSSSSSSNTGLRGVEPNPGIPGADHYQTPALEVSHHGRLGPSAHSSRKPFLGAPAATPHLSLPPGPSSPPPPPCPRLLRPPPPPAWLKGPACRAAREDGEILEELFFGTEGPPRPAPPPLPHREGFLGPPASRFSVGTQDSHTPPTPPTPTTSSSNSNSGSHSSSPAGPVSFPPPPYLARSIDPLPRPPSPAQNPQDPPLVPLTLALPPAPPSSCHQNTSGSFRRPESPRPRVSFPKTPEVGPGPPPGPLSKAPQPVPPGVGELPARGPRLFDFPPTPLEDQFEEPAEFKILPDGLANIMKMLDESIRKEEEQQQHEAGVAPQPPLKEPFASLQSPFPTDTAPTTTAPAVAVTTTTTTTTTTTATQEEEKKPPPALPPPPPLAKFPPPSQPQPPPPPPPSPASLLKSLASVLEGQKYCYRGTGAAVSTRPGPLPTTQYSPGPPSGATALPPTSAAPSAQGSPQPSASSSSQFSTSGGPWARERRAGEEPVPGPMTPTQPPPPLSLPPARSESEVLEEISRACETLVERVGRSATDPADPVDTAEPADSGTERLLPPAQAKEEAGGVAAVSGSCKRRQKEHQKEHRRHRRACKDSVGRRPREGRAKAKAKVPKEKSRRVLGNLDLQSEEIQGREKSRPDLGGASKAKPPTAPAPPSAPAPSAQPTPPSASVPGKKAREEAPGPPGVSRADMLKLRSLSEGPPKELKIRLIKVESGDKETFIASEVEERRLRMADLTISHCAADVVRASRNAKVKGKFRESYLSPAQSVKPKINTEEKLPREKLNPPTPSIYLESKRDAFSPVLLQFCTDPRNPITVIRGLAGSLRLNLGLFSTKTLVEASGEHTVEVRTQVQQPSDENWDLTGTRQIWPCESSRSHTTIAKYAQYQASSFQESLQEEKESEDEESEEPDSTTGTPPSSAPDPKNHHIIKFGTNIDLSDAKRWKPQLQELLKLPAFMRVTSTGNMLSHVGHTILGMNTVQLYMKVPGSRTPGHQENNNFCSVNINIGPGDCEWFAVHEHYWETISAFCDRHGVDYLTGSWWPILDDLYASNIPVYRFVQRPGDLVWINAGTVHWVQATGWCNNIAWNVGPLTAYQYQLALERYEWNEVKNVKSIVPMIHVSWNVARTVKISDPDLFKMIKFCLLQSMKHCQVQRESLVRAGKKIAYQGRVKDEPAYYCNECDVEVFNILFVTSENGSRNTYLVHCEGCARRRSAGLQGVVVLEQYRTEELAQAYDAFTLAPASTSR
Chain of Lysine-specific demethylase 5A (P29375 whole entry, the tested form may be a part): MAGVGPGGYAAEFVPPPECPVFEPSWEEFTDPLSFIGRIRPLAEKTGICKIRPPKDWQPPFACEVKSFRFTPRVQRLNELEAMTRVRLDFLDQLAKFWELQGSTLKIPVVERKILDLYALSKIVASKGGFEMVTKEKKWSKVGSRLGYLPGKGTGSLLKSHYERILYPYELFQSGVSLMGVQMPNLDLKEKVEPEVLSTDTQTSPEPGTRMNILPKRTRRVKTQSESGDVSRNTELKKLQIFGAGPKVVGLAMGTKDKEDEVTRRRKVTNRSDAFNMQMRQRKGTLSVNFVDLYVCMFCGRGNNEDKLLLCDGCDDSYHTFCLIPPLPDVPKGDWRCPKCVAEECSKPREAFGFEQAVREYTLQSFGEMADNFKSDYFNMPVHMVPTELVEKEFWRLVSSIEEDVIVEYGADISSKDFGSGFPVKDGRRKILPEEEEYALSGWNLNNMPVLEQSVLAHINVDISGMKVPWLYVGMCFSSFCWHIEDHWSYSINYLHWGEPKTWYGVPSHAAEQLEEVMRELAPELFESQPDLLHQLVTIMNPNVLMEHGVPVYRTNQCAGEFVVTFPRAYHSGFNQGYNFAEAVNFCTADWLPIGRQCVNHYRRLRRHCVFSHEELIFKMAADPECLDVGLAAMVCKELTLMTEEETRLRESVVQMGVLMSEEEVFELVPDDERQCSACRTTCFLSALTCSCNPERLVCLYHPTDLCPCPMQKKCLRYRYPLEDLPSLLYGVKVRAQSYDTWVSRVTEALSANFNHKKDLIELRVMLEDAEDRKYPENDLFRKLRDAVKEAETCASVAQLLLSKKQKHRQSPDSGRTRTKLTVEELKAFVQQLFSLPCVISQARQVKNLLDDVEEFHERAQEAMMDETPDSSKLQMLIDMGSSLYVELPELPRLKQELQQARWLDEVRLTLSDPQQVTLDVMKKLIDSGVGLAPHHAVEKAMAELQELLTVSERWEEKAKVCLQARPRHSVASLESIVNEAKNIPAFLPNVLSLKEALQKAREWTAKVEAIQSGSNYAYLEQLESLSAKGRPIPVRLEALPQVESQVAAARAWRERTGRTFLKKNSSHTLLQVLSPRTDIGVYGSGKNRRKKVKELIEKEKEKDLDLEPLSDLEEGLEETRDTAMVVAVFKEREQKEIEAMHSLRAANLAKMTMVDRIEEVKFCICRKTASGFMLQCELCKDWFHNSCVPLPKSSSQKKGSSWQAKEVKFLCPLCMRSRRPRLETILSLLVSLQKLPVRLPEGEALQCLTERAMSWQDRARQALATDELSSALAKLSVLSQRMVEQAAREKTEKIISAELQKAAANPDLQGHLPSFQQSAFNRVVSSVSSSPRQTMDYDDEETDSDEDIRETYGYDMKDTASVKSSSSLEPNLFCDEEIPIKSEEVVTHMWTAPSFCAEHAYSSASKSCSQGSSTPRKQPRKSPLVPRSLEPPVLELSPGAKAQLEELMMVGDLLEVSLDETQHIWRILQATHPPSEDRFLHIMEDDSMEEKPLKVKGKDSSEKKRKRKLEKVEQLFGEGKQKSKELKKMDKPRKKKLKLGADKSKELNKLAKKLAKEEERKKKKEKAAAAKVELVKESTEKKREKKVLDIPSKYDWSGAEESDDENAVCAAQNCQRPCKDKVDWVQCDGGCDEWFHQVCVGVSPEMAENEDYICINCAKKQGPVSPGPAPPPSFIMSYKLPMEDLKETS

`CCCCCN(C)CCCCC(=O)N(O)CCC(=O)O`: the inhibition in assay [1] came to 89.9%; in assay [2], 25.4%.

As to `CC(C)c1c(-c2ccccc2)[nH]c2c(C#N)cnn2c1=O`, the figures for the inhibition in assay [1], in assay [2] and in assay [3] were 100%, 61.1% and 35.9%, respectively. In addition, the IC50 in assay [4] stood at 14.3 µM.

`CCCCCCN(C)Cc1ccc(-c2[nH]c3c(C#N)cnn3c(=O)c2C(C)C)cc1`: the inhibition came to 32.5% in assay [2] and 12.1% in assay [5]. The compound also gave an IC50 in assay [4] of more than 50 µM. For the same compound, the inhibition result in the assay on A549 [6] and in the assay with A549 [7] was “inactive” in each case.

For the compound `CCCCCCN(C)CCc1ccc(-c2[nH]c3c(C#N)cnn3c(=O)c2C(C)C)cc1`, the figures for the inhibition in assay [2], in assay [3] and in assay [5] were 71%, 32.4% and 11.8%, respectively. Further, the inhibition result in the assay on A549 [6] and in the assay with A549 [7] was “inactive” in each case.
